# High-throughput results: PubChem BioAssay, The Scripps Research Institute Molecular Screening Center
# CHRM4 agonist: human M4 muscarinic receptor agonists, primary screen, CHO-K1 cells, Fluo-8 calcium fluorescence; Muscarinic acetylcholine receptor M4 (Homo sapiens), P08173; activation, % at 3 µM; AID 624127, 2012; CHO-K1 hM4/Gqi5; vehicle 0%, full acetylcholine response 100%; hit rate 0.14% among 360,000;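 active means activation above the run mean over all test wells plus 3 SD, cut at about 32% in these data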;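 further: peak over basal fluorescence ratio per well then scaled between controls; 0% = DMSO wells and 100% = acetylcholine at EC100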
# Target sequence (P08173 whole entry, looked up): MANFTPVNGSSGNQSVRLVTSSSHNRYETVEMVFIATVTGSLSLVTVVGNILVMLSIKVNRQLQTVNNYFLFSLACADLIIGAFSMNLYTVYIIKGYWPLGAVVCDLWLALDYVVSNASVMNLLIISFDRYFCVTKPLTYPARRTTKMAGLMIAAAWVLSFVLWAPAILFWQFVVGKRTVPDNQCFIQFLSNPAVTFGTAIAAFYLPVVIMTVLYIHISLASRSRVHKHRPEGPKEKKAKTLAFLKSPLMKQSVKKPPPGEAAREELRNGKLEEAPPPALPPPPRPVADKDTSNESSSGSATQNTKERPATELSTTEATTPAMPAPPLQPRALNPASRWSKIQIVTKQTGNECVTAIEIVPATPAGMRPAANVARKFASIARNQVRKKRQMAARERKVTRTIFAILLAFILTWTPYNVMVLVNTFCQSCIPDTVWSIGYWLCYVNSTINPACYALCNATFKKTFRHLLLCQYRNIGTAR
# CHRM5 agonist: human M5 muscarinic receptor agonists, primary screen, CHO-K1 cells, Fluo-8 calcium fluorescence; AID 624037, 2012; Muscarinic acetylcholine receptor M5 (Homo sapiens), P08912; activation, % at 3 µM; hit rate 0.19% among 360,000; CHO-K1 hM5 cells; 0% DMSO wells, 100% maximal acetylcholine response;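 active means activation above the run's mean over test compounds plus 3 SD, cut at about 23% in these data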;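 further: signal is peak over basal fluorescence ratio across the kinetic read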
# CHRM4 PAM: human M4 muscarinic receptor positive allosteric modulators, primary screen, CHO-K1 cells, Fluo-8 calcium fluorescence; CHO-K1 hM4/Gqi5, ACh EC20; 0% = ACh EC20, 100% = maximal ACh; activation, % at 3 µM; hit rate 0.4% among 360,000;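 active means activation above its plate's cutoff, the mean activation of sample wells plus 3 SD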
# M5 PAM: human M5 muscarinic receptor positive allosteric modulators, primary screen, CHO-K1 cells, Fluo-8 calcium fluorescence | CHO-K1 hM5, ACh EC20 PAM; 0% = ACh EC20, 100% = ACh EC100 | activation, % at 3 µM | hit rate 0.3% among 360,000;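 active means activation above the run cutoff, the mean activation of all test compounds plus 3 SD, cut at about 18% in these data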
#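 System – CHO-K1 hM5 cells · Compound – 3 µM, single dose · Incubation – compound preincubation 140 s before EC20 acetylcholine addition · Technique – Fluo-8 calcium fluorescence · Measure – Max/basal fluorescence ratio as % of EC20–EC100 ACh window · Benchmarks – low control EC20 acetylcholine (0%), high control EC100 acetylcholine (100%) · Replication – singlicate, one well per test compound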
# M5 antag: human M5 muscarinic receptor antagonists, primary screen, CHO cells, Fluo-8 calcium fluorescence | AID 624040, 2012 | inhibition, % at 3 µM | hit rate 0.59% among 360,000 | Muscarinic acetylcholine receptor M5 (Homo sapiens), P08912 | CHO-hM5 cells, ACh EC80;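 active means inhibition above a per-plate cutoff, the mean of that plate's test compounds plus 3 SD, cut at about 27% in these data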;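 further: 0% = acetylcholine EC80 with DMSO and 100% = DMSO without agonist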
# CHRM4 antagonist: human M4 muscarinic receptor antagonists, primary screen, CHO cells, Fluo-8 calcium fluorescence | hit rate 0.73% among 360,000 | Muscarinic acetylcholine receptor M4 (Homo sapiens), P08173 | CHO-hM4 cells, ACh EC80 | inhibition, % at 3 µM;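 active means inhibition above its plate's cutoff, the mean inhibition of sample wells plus 3 SD, cut at about 27% in these data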;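 further: 0% = acetylcholine EC80 with DMSO and 100% = DMSO without agonist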
# Numbers without * were called inactive. Sampled rows, rich in hits. Any-hit rate of the full collection: about 1.9%.
SMILES,CHRM4 agonist,CHRM5 agonist,CHRM4 PAM,M5 PAM,M5 antag,CHRM4 antagonist
CC(C)CC(NC=C1C(=O)OC(C)(C)OC1=O)C(=O)O (stereo unspecified),0,-5,21*,0,-3,-1
O=C(COc1cccnc1[N+](=O)[O-])c1c[nH]c2ccccc12,4,-1,14,14,-4,34*
O=C1CC(=C(c2ccccc2)c2ccccc2)C(=O)N1CCCN1CCN(c2cccc(Cl)c2)CC1,-1,-8,-22,-22,3,28*
CC(C)(C)c1ccc(Nc2n[nH]c3ccccc23)cc1,-1,0,21*,-2,-5,-23
CCN1CCN(c2ccc(NC(=O)COc3ccc(Cl)cc3C)cc2)CC1,4,-12,-16,-48,42*,28*
O=C(Nc1ccccc1-c1nc2ccccc2[nH]1)c1ccc(N2C(=O)CCC2=O)cc1,6,2,-4,-14,27*,5
Cc1nnsc1C(=O)NC1CCCc2c1cnn2-c1ccccc1F (stereo unspecified),10,6,-1,-9,8,3
COc1ccc(CC(N)c2csc(Nc3ccc(C(=O)c4ccccc4)cc3)n2)cc1 (stereo unspecified),12,3,3,1,-1,-6
O=C(COC(=O)c1ccc(Cl)nc1)NC1CCCCCC1,0,0,26*,0,2,-1
Cc1cccc(CSC(=N)N)c1,1,-5,0,-3,5,6
CCn1c(COc2cccc(OC)c2)nnc1SCC(=O)NCC1CCCO1 (stereo unspecified),0,-1,-2,-4,20,8
CC(=O)c1ccc(NC(=O)CN2CCN(CC(=O)Nc3ccc(C(C)=O)cc3)CC2)cc1,1,1,-1,27*,21,-10
Cc1cc(=O)[nH]c(SCC(=O)c2ccccc2)c1C#N,2,3,34*,6,-5,-11
N#CC1=C(N)C(C#N)(C#N)[C@H](c2ccncc2)[C@H]2CN(C(=O)OCc3ccccc3)CC=C12,-1,1,35*,5,-15,-8
Cc1csc(NC(=O)C(CC(C)C)NS(=O)(=O)c2ccc3c(c2)oc(=O)n3C)n1 (stereo unspecified),0,5,-12,-7,2,34*
O=C1C=CC(=Nc2cccc3c2C(=O)c2ccccc2-3)O1,67*,45*,1,-14,12,15
O=C(CN1CCCc2ccccc21)Nc1cccc(S(=O)(=O)N2CCCC2)c1,3,-1,-2,-2,5,-1
Cc1ccc(C(=O)CSC2=C(C#N)C(c3ccco3)CC(=O)N2)c(C)c1 (stereo unspecified),29,47*,-14,-13,3,14
CC(=O)C[C@@H](O)CC(=O)[C@@H]1OC(=O)CC/C=C\Cc2ccccc21,2,3,26*,12,-6,-3
COc1cc(CC(=O)NCCCc2ccccc2)cc(OC)c1OC,5,1,-3,12,-7,-27
Cc1ccccc1-c1cccc([C@@H]2C[C@H]3[C@H](CON3C)CN2S(=O)(=O)c2ccccc2C)c1,7,-1,-8,-6,0,-4
O=C(NCCc1ccccc1)c1cc(S(=O)(=O)N2CCCCC2)c[nH]1,6,6,9,-2,-8,-22
CCCCN1C(=O)C(CC(=O)NCCc2ccccn2)CC(C(=O)N2CCCCCC2)=C1C (stereo unspecified),0,0,-1,6,-5,6
CN(C)S(=O)(=O)c1cc(NC(=O)CNCCN2CCOCC2)ccc1Cl,0,1,7,6,10,3
O=C(c1ccc(=O)oc1)N1CCN(C(c2ccccc2)c2ccccc2)CC1,3,-7,-14,-23,36*,43*
SMILES,CHRM4 agonist,CHRM5 agonist,CHRM4 PAM,M5 PAM,M5 antag,CHRM4 antagonist
CCc1ccc(Nc2n[n+](-c3ccccc3)c(-c3ccc(N(CC)CC)cc3)s2)cc1,42*,19,-9,-16,36*,30*
Cc1cc(O)c(-c2cc(O)c(C)cc2O)cc1O,2,0,-7,-5,5,28*
CCC(C)[C@H](NC(=O)N1CC(=O)Nc2ccccc21)C(=O)N1CCC[C@H]1C(=O)O (stereo partly specified),-2,2,-18,-2,7,101*
CCOc1ccc(C(=O)C(C)OC(=O)Cn2cnc3c2c(=O)n(C)c(=O)n3C)cc1 (stereo unspecified),5,1,4,1,-1,-9
N#Cc1c(-c2ccccc2)nc(SCc2cccc(Cl)c2)[nH]c1=O,0,-2,-4,-5,10,2
CN1CCN(c2ccc(-c3ccnn3C(=O)Nc3cccc(C(F)(F)F)c3)cc2)CC1,11,6,-3,-14,28*,9
O=C(Nc1ccccc1N1CCN(c2ccc(F)cc2)CC1)C12CC3CC(CC(C3)C1)C2,-1,-4,1,20*,1,0
CC(C)N1CCN(Cc2cc(F)ccc2-n2cccn2)CC1CCO (stereo unspecified),0,-6,-1,-5,7,7
Cc1nc(NS(=O)(=O)c2ccccc2)sc1NC(=O)OCCN(C)C,1,27*,2,-17,2,-1
CS(=O)(=O)c1ccc(NS(=O)(=O)c2ccc(Cl)c(C(=O)NCc3ccco3)c2)cc1,0,1,24*,-3,-1,-39
C1=C\CCC2(OCCO2)C2(CC/1)OCCO2,1,1,3,0,6,-3
COc1ccccc1CNC(=O)c1c(N)n(CCCN2CCOCC2)c2nc3ccccc3nc12,32,5,-10,-12,25,34*
C/C=C/c1ccc2c(c1)O[C@H](CN(C)C(=O)NC1CCCC1)[C@H](C)CN([C@H](C)CO)S2(=O)=O,0,1,-1,-2,5,4
O=C(CCNc1ccc(Cc2ccncc2)cc1)c1cccc([N+](=O)[O-])c1,3,-8,-19,-16,22,28*
CCOc1cc(CNCCc2ccc(S(N)(=O)=O)cc2)cc(Cl)c1OCc1ccccc1,30,14,-5,-19,21,46*
